Experimental data: ChEMBL document CHEMBL3616442, “Unconventional Knoevenagel-type indoles: Synthesis and cell-based studies for the identification of pro-apoptotic agents” (Eur J Med Chem, 2015)

Tests used:
MCF7 = assay: Induction of cell cycle arrest in human MCF7 cells assessed as accumulation at G2/M phase after 18 hrs by propidium iodide staining based flow cytometric analysis; assay type: functional
Procedure, shortened: (§1)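 Propidium iodide/RNase A flow cytometry of ethanol-fixed cells, 10,000 gated events at 488 nm; G2/M fraction measured after 18 h treatment (HL-60, MCF-7) or 24 h (K562); mean ± S.E.M. of three independent experiments.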

K562 = assay: Induction of cell cycle arrest in human K562 cells assessed as accumulation at G2/M phase after 24 hrs by propidium iodide staining based flow cytometric analysis; assay type: functional; procedure, shortened: as §1

`COc1ccc(-c2[nH]c3ccccc3c2/C=C(\C#N)S(=O)(=O)c2ccccc2)cc1` was tested, and the Activity (MCF7) was 40.4% and the Activity (K562) was 42.4%.
